Converted amounts (≈) assume the structure as drawn.
Key:
Pseudomonas aeruginosa [1] = test: Antimicrobial activity against Pseudomonas aeruginosa isolate PA-SD2 harboring blaVIM-1 gene by Etest method; type: functional
Pseudomonas aeruginosa [2] = test: Antimicrobial activity against Pseudomonas aeruginosa isolate PA-SL2 harboring blaVIM-13 gene by Etest method; type: functional
Pseudomonas aeruginosa [3] = test: Antimicrobial activity against Pseudomonas aeruginosa PAO1 harboring pUCP carrying VIM-1 gene by Etest method; type: functional
Outline: (§1)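 Etest MICs of piperacillin, piperacillin-tazobactam, ceftazidime, cefepime, cefotaxime, aztreonam, imipenem and meropenem, run per manufacturer's recommendations. Strains were E. coli XL1-Blue or P. aeruginosa PAO1 carrying pUCP24-derived plasmids with blaVIM-1 or blaVIM-13 (cloned by EcoRI) inserted in the lacZ-promoter orientation. E. coli transformants were selected on 10 μg/ml gentamicin MacConkey agar; PAO1 electroporants were selected on 50 μg/ml gentamicin LB agar.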

Pseudomonas aeruginosa [4] = test: Antimicrobial activity against Pseudomonas aeruginosa PAO1 harboring pUCP carrying VIM-13 gene by Etest method; type: functional; outline: as §1
Pseudomonas aeruginosa [5] = test: Antimicrobial activity against Pseudomonas aeruginosa PAO1 by Etest method; type: functional
Escherichia coli [6] = test: Antimicrobial activity against Escherichia coli XL1-Blue harboring pUCP carrying VIM-1 gene by Etest method; type: functional; outline: as §1
Escherichia coli [7] = test: Antimicrobial activity against Escherichia coli XL1-Blue harboring pUCP carrying VIM-13 gene by Etest method; type: functional; outline: as §1
Escherichia coli [8] = test: Antimicrobial activity against Escherichia coli XL1-Blue by Etest method; type: functional
Escherichia coli [9] = test: Antimicrobial activity against Escherichia coli XL1-Blue harboring pGEM-T carrying aacA4 gene by Etest method; type: functional
Escherichia coli [10] = test: Antimicrobial activity against Escherichia coli XL1-Blue harboring pGEM-T carrying aacA4 Ala108Thr mutant gene by Etest method; type: functional
Beta-lactamase VIM-1 = Beta-lactamase VIM-1 (Pseudomonas aeruginosa, UniProt Q9XAY4); test: Inhibition of Pseudomonas aeruginosa VIM-1 beta-lactamase after 10 mins
Outline: (§2)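 Zn2+-removal inactivation of purified VIM-1 or VIM-13, tested with varied concentrations of EDTA, dipicolinic acid or 1,10-o-phenanthroline. Enzyme and chelator were incubated 10 min at 20°C in 50 mM HEPES pH 7.5 with 20 μg/ml BSA, then 100 μM imipenem hydrolysis was measured as the reporter. IC50 is the chelator level halving hydrolytic activity.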

[11] = target: Class B carbapenemase VIM-13 (Pseudomonas aeruginosa, UniProt Q2HY42); test: Inhibition of Pseudomonas aeruginosa VIM-13 beta-lactamase after 10 mins; outline: as §2

Compound	MIC (Pseudomonas aeruginosa [1]) [µg/mL]	MIC (Pseudomonas aeruginosa [2]) [µg/mL]	MIC (Pseudomonas aeruginosa [3]) [µg/mL]	MIC (Pseudomonas aeruginosa [4]) [µg/mL]	MIC (Pseudomonas aeruginosa [5]) [µg/mL]	MIC (Escherichia coli [6]) [µg/mL]	MIC (Escherichia coli [7]) [µg/mL]	MIC (Escherichia coli [8]) [µg/mL]	MIC (Escherichia coli [9]) [µg/mL]	MIC (Escherichia coli [10]) [µg/mL]	IC50 (Beta-lactamase VIM-1) [µM]	IC50 [11] [µM]
CO/N=C(\C(=O)N[C@@H]1C(=O)N2C(C(=O)[O-])=C(C[N+]3(C)CCCC3)CS[C@H]12)c1csc(N)n1	> 256	32 (≈ 66.6 µM)	> 256	64 (≈ 133 µM)	1 (≈ 2.08 µM)	12 (≈ 25 µM)	1 (≈ 2.08 µM)	0.19 (≈ 0.395 µM)	–	–	–	–
NCC[C@H](O)C(=O)N[C@@H]1C[C@H](N)[C@@H](O[C@H]2O[C@H](CN)[C@@H](O)[C@H](O)[C@H]2O)[C@H](O)[C@H]1O[C@H]1O[C@H](CO)[C@@H](O)[C@H](N)[C@H]1O [AMIKACIN]	3 (≈ 5.12 µM)	16 (≈ 27.3 µM)	–	–	–	–	–	0.75 (≈ 1.28 µM)	0.75 (≈ 1.28 µM)	0.75 (≈ 1.28 µM)	–	–
C[C@H]1[C@H](NC(=O)/C(=N\OC(C)(C)C(=O)O)c2csc(N)n2)C(=O)N1S(=O)(=O)O [AZTREONAM]	24 (≈ 55.1 µM)	4 (≈ 9.19 µM)	1.5 (≈ 3.44 µM)	1.5 (≈ 3.44 µM)	1 (≈ 2.3 µM)	0.125 (≈ 0.287 µM)	0.125 (≈ 0.287 µM)	0.19 (≈ 0.436 µM)	–	–	–	–
CO/N=C(\C(=O)N[C@@H]1C(=O)N2C(C(=O)O)=C(COC(C)=O)CS[C@H]12)c1csc(N)n1 [CEFOTAXIME]	> 256	> 256	> 256	> 256	16 (≈ 35.1 µM)	> 256	> 256	0.19 (≈ 0.417 µM)	–	–	–	–
CC(C)(O/N=C(\C(=O)N[C@@H]1C(=O)N2C(C(=O)[O-])=C(C[n+]3ccccc3)CS[C@H]12)c1csc(N)n1)C(=O)O [CEFTAZIDIME]	> 256	32 (≈ 58.5 µM)	> 256	128 (≈ 234 µM)	1 (≈ 1.83 µM)	32 (≈ 58.5 µM)	6 (≈ 11 µM)	0.38 (≈ 0.695 µM)	–	–	–	–
O=C(O)c1cn(C2CC2)c2cc(N3CCNCC3)c(F)cc2c1=O [CIPROFLOXACIN]	> 32	> 32	–	–	–	–	–	0.064 (≈ 0.193 µM)	0.064 (≈ 0.193 µM)	0.064 (≈ 0.193 µM)	–	–
O=C(O)c1cccc(C(=O)O)n1 [DIPICOLINIC ACID]	–	–	–	–	–	–	–	–	–	–	41.6	48

Source: ChEMBL document CHEMBL1275500, “Characterization of the new metallo-beta-lactamase VIM-13 and its integron-borne gene from a Pseudomonas aeruginosa clinical isolate in Spain” (Antimicrob Agents Chemother, 2008)
